Source: PubChem BioAssay (several laboratories)
STAT1 blocker – STAT1 signaling inhibitors, primary screen, cell-based, HTS, luciferase reporter; inhibition, % at 5.5 µM; AID 920, 2007; 200,000 compounds, 0.35% hits; NIH 3T3 STAT1-luciferase reporter, IFN-gamma, luminescence;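 active = inhibition above a set limit, the mean inhibition across all tested compounds plus 3 SD, cut at about 34% in these data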;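 note: 0% = IFN-gamma with DMSO and 100% = IFN-gamma with 300 µM nifuroxazide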
NF-kB neuron act – activators of NF-kB expression in neurons, primary screen, cell-based, HTS; human neuronal cells, NF-kB reporter expression; stronger effect = higher value; fold change at 12.5 µM; 190,000 compounds, 1.6% hits; in the data active = fold change above about 3.3
STAT3 inh – IL-6 driven STAT3 reporter inhibitors, primary screen, U3A cells, luciferase, luminescence, MLSCN library; IL-6 STAT3-luciferase reporter; host cell line lacks STAT1; inhibition, % at 5.5 µM; 190,000 compounds, 0.89% hits;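 active = inhibition above the mean inhibition across all screened compounds plus 3 SD, cut at about 44% in these data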;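 note: 0% = DMSO only wells and 100% = 100 µM nifuroxazide control wells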
STAT1 act-1 – STAT1 signaling activators, primary screen, cell-based, HTS, luciferase reporter; NIH 3T3 STAT1-luciferase reporter, IFN-gamma, luminescence; 100% = IFN-gamma alone, no compound; activation (% of control), % at 5.5 µM; 200,000 compounds, 2.6% hits; AID 932, 2007;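 active = activation above the screen-wide mean activation plus 3 SD, cut at about 130% in these data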;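 note: raw ratio to IFN-gamma control signal so 100% means no change and 0% no light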
APP 5'UTR act – activators of APP 5'UTR luciferase reporter, primary screen, SH-SY5Y cells; SH-SY5Y APP 5'UTR luciferase reporter, luminescence; zero percent = DMSO vehicle wells; activation, % at 2 µM; 190,000 compounds, 1% hits; AID 1276, 2008;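 active = activation above a set limit, based on mean plus 3 SD of controls, cut at about 140% in these data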
STAT3 act-1 – IL-6 driven STAT3 reporter potentiators, primary screen, U3A cells, luciferase, luminescence, MLSCN library; activation (% of control), % at 5.6 µM; IL-6 STAT3-luciferase reporter; 100% = signal with IL-6 EC80 alone; 190,000 compounds, 0.91% hits;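 active = activation above the screen-wide mean of compound activation plus 3 SD, cut at about 130% in these data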;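 note: 0% = background luminescence of wells with medium and substrate only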
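Test system: STAT3-luciferase reporter U3A cells; Detection: reporter luminescence signal; Times: 1 h compound pre-exposure, 6 h IL-6 stimulation, 37 °C; Benchmarks: IL-6-only high control; Also added: IL-6 stimulus at 33 ng/mL final.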
STAT3 act-2 – STAT3 reporter potentiators, retest of hits, confirmation, U3A cells, luciferase, luminescence | 1,200 compounds, 64% hits | IL-6 potentiation; U3A cells lack STAT1; 100 means same as IL-6 alone | shares compounds with STAT3 act-1 | potentiation (% of control), % at 5.7 µM;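 active = percent activation of the STAT3 luciferase reporter above a set limit taken from the earlier primary screen, cut at about 130% in these data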;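 note: 0% = background signal of medium plus substrate and 100% = median of IL-6 with DMSO wells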
NFkB act 2 – NF-kB reporter activators in human cells, counter-screen for STAT3 activator project. shares compounds with STAT3 act-1. NF-kappaB reporter activation. activation (% of control), % at 5.7 µM. 1,200 compounds, 11% hits. AID 1309, 2008; in the data active = activation above about 120%;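 note: reporter induced by TNF-alpha stimulation; 100% = median of stimulated DMSO wells and 0% = no signal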
STAT1 act-2 – STAT1 reporter activators, IFN-gamma induced, counter-screen for STAT3 activator project, cell-based, NIH 3T3, luciferase luminescence | shares compounds with STAT3 act-1 | NIH 3T3 STAT1-luciferase reporter | activation (% of control), % at 5.7 µM | 1,200 compounds, 13% hits | AID 1318, 2008;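 active = activation above the solvent-only control well mean plus 3 SD, set per screening run, cut at about 120% in these data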;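 note: 100% = IFN-gamma with DMSO median signal so 100% means no change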
Numbers without * were called inactive; · = no result given. Shown are actives, neighbours in structure and some others; about 4.9% of the full set was active somewhere.

SMILES	STAT1 blocker	NF-kB neuron act	STAT3 inh	STAT1 act-1	APP 5'UTR act	STAT3 act-1	STAT3 act-2	NFkB act 2	STAT1 act-2
CCc1c(C)[nH]c2nc3ccccc3n2c1=O	-4	1	-3	104	-25	108	·	·	·
COc1cc(CCC(=O)OCC(=O)Nc2c(C)cccc2C(C)C)cc(OC)c1OC	-10	1.1	-1	109	15	100	·	·	·
COc1ccc(OC)c2sc(N3CCc4ccccc4C3)nc12	0	1.3	20	100	4	86	·	·	·
C/C(=N/O)c1ccc(Oc2cnccn2)cc1	-2	1.4	1	101	-9	101	·	·	·
CCn1c(NC(=O)c2cccs2)nc2ccccc21	-6	2.1	-45	106	8	146*	131	106	107
N/C(=N\OC(=O)c1ccco1)c1ccccn1	-20	2.2	7	116	77	97	·	·	·
Cc1ccc(N/N=C2\CS(=O)(=O)N(C)c3ccsc32)cc1	-11	1.5	-49	110	60	141*	144*	121*	119
COc1cc(NC(=O)c2ccccc2)c(OC)cc1Cl	-3	1	-58	100	8	150*	143*	106	105
COC(=O)Cc1ccc(NC(=O)c2ccccc2Cl)cc1	-9	1.2	11	105	-9	94	·	·	·
Cc1ccc(NC(=S)N/N=C2\CCCCC2C)cc1 (centres undefined)	-7	1.1	-4	107	31	103	·	·	·
CSc1nnc2c(n1)c(C)nn2-c1ccc(C)cc1	2	1.9	-56	96	1	149*	161*	116	128*
O=C(Cc1coc2ccc3ccccc3c12)Nc1nnc(C2CC2)s1	16	0.91	-48	85	12	153*	148*	81	94
Nc1nc(-c2ccc(Cl)cc2)nn1C(=O)c1cccs1	7	1.1	-48	95	-1	146*	145*	103	91
COC(=O)c1sc(S(=O)(=O)Nc2ccc3cn[nH]c3c2)c(C(=O)OC)c1C	7	0.88	-46	93	1	147*	147*	101	99
N#C/C(=C\Nc1ccccc1O)c1nc2ccccc2o1	3	0.98	-83	98	27	165*	183*	108	106
COC(=O)c1ccccc1NC(=O)c1ccccc1N(C)S(C)(=O)=O	-7	0.84	1	106	6	103	·	·	·
CC(C)(C(=O)O)n1cncn1	-5	1.1	2	105	-19	98	·	·	·
CC1CCN(Cc2ccc(-c3nnn(CC(=O)NC4CCCCC4)n3)cc2)CC1	-3	0.86	-2	102	6	106	·	·	·
O=c1oc(-c2cccs2)nc2scc(-c3cccs3)c12	-6	1.9	-43	106	200*	140*	123	114	116
N#C/C(=C\c1ccc([N+](=O)[O-])o1)C(=O)Nc1ccc(F)cc1	14	1.4	11	87	-43	92	·	·	·
